Source: ChEMBL document CHEMBL6121049, “Discovery of Orally Available Prodrugs of Itaconate and Derivatives” (J Med Chem, 2025)
The source made the active and inactive calls. The calls are words filed in the database; no cut-off is given here.

How the values were obtained:
[1] = Prodrug conversion in C57BL6 mouse plasma assessed as itaconic acid Tmax at 100 mg/kg, po measured after 24 hrs by LC-MS/MS analysis; type: ADME, organism-based; details: in vivo
In short: (§1)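 C57BL6 mice, 25–30 g, 8.5 weeks old, given 100 mg/kg (IA or 4-MI equivalent) orally in 10% DMSO/80% PEG/10% HBS, freshly prepared; killed at 0.25–24 h, n = 3 per time point; acidified plasma and stabilized skin homogenates, methanol precipitation with internal standards, LC-MS/MS (orbitrap); PK parameters as mean ± SEM.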

[2] = Cytotoxicity against NHEK cells assessed as cell viability at 100 uM measured after 8 hrs by CellTiter-Glo assay relative to control; type: toxicity, cell-based; details: human
In short: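 Primary normal human epidermal keratinocytes, expanded and seeded, exposed to 1, 10, 30 or 100 μM for 8 h; viability by CellTiter-Glo luminescence as % viable.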

[3] = Immunomodulatory activity in NHEK cells assessed as inhibition of IFN-gamma induced CXCL11 expression at 30 to 100 uM by TaqMan RTPCR analysis relative to control; type: functional, Homo sapiens; details: dose 30-100 µM
In short: (§2)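 Primary human keratinocytes seeded, held overnight at 37 °C, 5% CO2, then stimulated with Poly(I:C) 50 μg/mL plus IFNγ 5 ng/mL, with or without prodrug at 1, 10, 30 or 100 μM; gene induction measured at 8 h.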

[4] = Immunomodulatory activity in NHEK cells assessed as inhibition of Poly(I:C)/IFN-gamma induced IL-1 beta expression at >= 10 uM by TaqMan RTPCR analysis relative to control; type: functional, Homo sapiens; parameters: scale not given: the % may be the effect or the level left; in short: as §2
[5] = Metabolic stability in mouse skin homogenate assessed as compound remaining at 10 uM measured after 1 hrs by LC-MS analysis; type: ADME, tissue-based, Skin of body; details: tissue homogenate
[6] = Metabolic stability in human skin homogenate assessed as compound remaining at 10 uM measured after 1 hrs by LC-MS analysis; type: ADME, tissue-based, Skin of body; details: tissue homogenate
[7] = Prodrug conversion in C57BL6 mouse skin assessed as itaconic acid AUC (0 to t) at 100 mg/kg, po measured after 24 hrs by LC-MS/MS analysis; type: ADME, organism-based, Skin of body; details: in vivo
[8] = Prodrug conversion in C57BL6 mouse plasma assessed as itaconic acid Cmax at 100 mg/kg, po measured after 24 hrs by LC-MS/MS analysis; type: ADME, organism-based; details: in vivo; in short: as §1
[9] = Chemical stability in pH 7.4 assessed as compound remaining at 10 uM measured after 1 hrs by LC-MS/MS analysis; type: physicochemical; details: buffer, pH 7.4, 1 h
In short: (§3)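 Compounds incubated in buffers at pH 1.2, 4.5 or 7.4 at 37 °C for 1 h; prodrug disappearance followed by LC–MS/MS as % remaining.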

[10] = Prodrug conversion in C57BL6 mouse plasma assessed as itaconic acid half life at 100 mg/kg, po measured after 24 hrs by LC-MS/MS analysis; type: ADME, organism-based; details: in vivo; in short: as §1
[11] = Chemical stability in pH 1.2 assessed as compound remaining at 10 uM measured after 1 hrs by LC-MS/MS analysis; type: physicochemical; details: buffer, pH 1.2, 1 h; in short: as §3
[12] = Prodrug conversion in C57BL6 mouse plasma assessed as itaconic acid AUC (0 to t) at 100 mg/kg, po measured after 24 hrs by LC-MS/MS analysis; type: ADME, organism-based; details: in vivo
[13] = Prodrug conversion in C57BL6 mouse skin assessed as itaconic acid Tmax at 100 mg/kg, po measured after 24 hrs by LC-MS/MS analysis; type: ADME, organism-based, Skin of body; details: in vivo; in short: as §1
[14] = Metabolic stability in human plasma assessed as compound remaining at 10 uM measured after 1 hrs by LC-MS analysis; type: ADME, cell-free
In short: (§4)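 Prodrugs (10 μM) spiked into mouse or human plasma, shaken at 37 °C; samples at 0 and 60 min quenched in cold acetonitrile with losartan internal standard, centrifuged, diluted, run by LC-HRMS; % remaining from analyte/IS peak-area ratio.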

[15] = Prodrug conversion in C57BL6 mouse skin assessed as itaconic acid Cmax at 100 mg/kg, po measured after 24 hrs by LC-MS/MS analysis; type: ADME, organism-based, Skin of body; details: in vivo; in short: as §1
[16] = Metabolic stability in mouse plasma assessed as compound remaining at 10 uM measured after 1 hrs by LC-MS analysis; type: ADME, cell-free; in short: as §4
[17] = Prodrug conversion in C57BL6 mouse skin assessed as itaconic acid half life at 100 mg/kg, po measured after 24 hrs by LC-MS/MS analysis; type: ADME, organism-based, Skin of body; details: in vivo; in short: as §1
[18] = Permeability of the compound at pH 7.4 incubated for 4 hrs by PAMPA-GIT assay; type: ADME; details: pH 7.4, 4 h
In short: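 PAMPA-GIT sandwich: acceptor filter coated with GIT-0 lipid; donor holds 10 μM compound in pH 7.4 buffer with 0.2% DMSO, acceptor pH 7.4 sink buffer; 4 h at room temperature; both compartments sampled by LC-MS/MS; effective permeability Pe calculated with membrane retention correction.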

[19] = Immunomodulatory activity in NHEK cells assessed as inhibition of IL-6 mRNA expression at 100 uM preincubated for 2 days and measured after 24 hrs by TaqMan RTPCR analysis; type: functional; details: Homo sapiens, 48 h, time 2 day
[20] = Chemical stability in pH 4.5 assessed as compound remaining at 10 uM measured after 1 hrs by LC-MS/MS analysis; type: physicochemical; details: buffer, pH 4.5, 1 h; in short: as §3
NHEK [21] = experiment: Immunomodulatory activity in NHEK cells assessed as inhibition of Poly(I:C)/IFN-gamma induced IL-1 beta expression at 100 uM by TaqMan RTPCR analysis; type: functional, cell-based; details: Homo sapiens; in short: as §2
[22] = Immunomodulatory activity in NHEK cells assessed as inhibition of IFN-gamma induced CXCL10 expression at 100 uM by TaqMan RTPCR analysis relative to control; type: functional; details: Homo sapiens; in short: as §2
[23] = Immunomodulatory activity in NHEK cells assessed as inhibition of IFN-gamma induced CXCL11 expression at 100 uM by TaqMan RTPCR analysis relative to control; type: functional; details: Homo sapiens; in short: as §2
NHEK [24] = experiment: Effect on IL-6 expression in NHEK cells at 500 uM preincubated for 2 days and measured after 24 hrs by TaqMan RTPCR analysis; type: functional, cell-based; details: Homo sapiens, time 2.0 day
NHEK [25] = experiment: Effect on TLR3 mRNA expression in NHEK cells at 500 uM preincubated for 2 days and measured after 24 hrs by TaqMan RTPCR analysis; type: functional, cell-based; details: Homo sapiens, time 2.0 day
[26] = Prodrug conversion in C57BL6 mouse skin assessed as 4-methyl itaconic AUC (0 to t) at 100 mg/kg, po measured after 24 hrs by LC-MS/MS analysis; type: ADME, organism-based, Skin of body; details: in vivo
[27] = Prodrug conversion in C57BL6 mouse plasma assessed as 4-methyl itaconate Tmax at 100 mg/kg, po measured after 24 hrs by LC-MS/MS analysis; type: ADME, organism-based; details: in vivo; in short: as §1
[28] = Prodrug conversion in C57BL6 mouse plasma assessed as 4-methyl itaconic AUC (0 to t) at 100 mg/kg, po measured after 24 hrs by LC-MS/MS analysis; type: ADME, organism-based; details: in vivo
[29] = Prodrug conversion in C57BL6 mouse skin assessed as 4-methyl itaconate Tmax at 100 mg/kg, po measured after 24 hrs by LC-MS/MS analysis; type: ADME, organism-based, Skin of body; details: in vivo; in short: as §1
[30] = Prodrug conversion in C57BL6 mouse skin assessed as 4-methyl itaconic half life at 100 mg/kg, po measured after 24 hrs by LC-MS/MS analysis; type: ADME, organism-based, Skin of body; details: in vivo; in short: as §1
[31] = Prodrug conversion in C57BL6 mouse plasma assessed as 4-methyl itaconic half life at 100 mg/kg, po measured after 24 hrs by LC-MS/MS analysis; type: ADME, organism-based; details: in vivo; in short: as §1
[32] = Toxicity in C57BL6 mouse assessed as body weight loss at 30 to 100 mg/kg, ip administrated daily and measured after 7 days; type: organism-based; details: in vivo, 168 h, dose 30-100 mg/kg, time 7 day
[33] = Toxicity in C57BL6 mouse assessed as hematological changes at 30 to 100 mg/kg, ip measured after 7 days; type: organism-based; details: in vivo, 168 h, dose 30-100 mg/kg, time 7 day
[34] = Prodrug conversion in C57BL6 mouse skin assessed as 4-methyl itaconate Cmax at 100 mg/kg, po measured after 24 hrs by LC-MS/MS analysis; type: ADME, organism-based, Skin of body; details: in vivo; in short: as §1
[35] = Prodrug conversion in C57BL6 mouse plasma assessed as 4-methyl itaconate Cmax at 100 mg/kg, po measured after 24 hrs by LC-MS/MS analysis; type: ADME, organism-based; details: in vivo; in short: as §1
[36] = Prodrug conversion in po dosed C57BL6 mouse skin assessed as 4-methyl itaconic concentration measured after 24 hrs; type: ADME, organism-based, Skin of body; details: in vivo

Structure (SMILES)	Stability [5] [%]	Stability [6] [%]	Stability [9] [%]	Stability [11] [%]	Stability [14] [%]	Stability [16] [%]	permeability [18]	Stability [20] [%]	other results
C=C(CC(=O)OCOC(=O)OC(C)C)C(=O)OCOC(=O)OC(C)C	2.5	1.1	47	104	0	0	35.9 10^-6 cm/s		Tmax [1]: 15 min; Activity [2]: > 80%; inhibition (INH) [3]: >50%; Activity [4]: >50%; AUCt [7]: 173 nmol·h/g; Cmax [8]: 83.8 µM; t1/2 [10]: 85.2 min; AUCt [12]: 108 µM·h; Tmax [13]: 60 min; Cmax [15]: 65.9 nmol/g; t1/2 [17]: 199 min; inhibition at 100 µM [19]: > 90%
C=C(CC(=O)OCOC(=O)OC(C)C)C(=O)OC	0	0	63	98	0	0	29.3 10^-6 cm/s	94	Activity [2]: > 80%; Activity (NHEK [21]): Active; inhibition at 100 µM [22]: < 50%; inhibition at 100 µM [23]: < 50%
C=C(CC(=O)OCc1oc(=O)oc1C)C(=O)O	74	93	0	109	0	20		88	
C=C(CC(=O)OCCCOCCCCCCCCCCCCCCCC)C(=O)OC	61	101	97	109	90	89		98	
C=C(CC(=O)OC)C(=O)OCc1oc(=O)oc1C	16	76	99	98	0	0	15.4 10^-6 cm/s	87	
C=C(CC(=O)OCOC(=O)C(C)(C)C)C(=O)OCOC(=O)C(C)(C)C	0	0	104	106	0	0	35.8 10^-6 cm/s	92	
C=C(CC(=O)OCc1oc(=O)oc1C)C(=O)OCc1oc(=O)oc1C	0	30	91	102	0	0	17 10^-6 cm/s	91	
C=C(CC(=O)OCOC(=O)C(C)(C)C)C(=O)OC	0	9.4	86	101	0	0	35.2 10^-6 cm/s	104	
C=C(CC(=O)OC)C(=O)OCCCOCCCCCCCCCCCCCCCC	67	94	75	103	32	44		108	
C=C(CC(=O)O)C(=O)O									Activity (NHEK [24]): inactive; Activity (NHEK [25]): inactive
C=C(CC(=O)OCOC(=O)OC(C)C)C(=O)O	4.9	29	44	104	53	0		79	
C=C(CC(=O)OC)C(=O)OCOC(=O)C(C)(C)C	5.3	15	94	99	0	0	33.2 10^-6 cm/s	109	
C=C(CC(=O)OCCCOCCCCCCCCCCCCCCCC)C(=O)O	100	87	65	91	68	92	3.2 10^-6 cm/s	90	
C=C(CC(=O)OC)C(=O)OCOC(=O)OC(C)C	0	1.6	102	108	0	0	35.3 10^-6 cm/s	103	Activity [2]: > 80%; AUCt [26]: 234 nmol·h/g; inhibition (INH) [3]: >50%; Activity [4]: >50%; Tmax [27]: 30 min; AUCt [28]: 415 µM·h; Tmax [29]: 60 min; t1/2 [30]: 58.2 min; t1/2 [31]: 52.2 min; Activity [32]: Non-toxic; Activity [33]: Non-toxic; Cmax [34]: 192 nmol/g; Cmax [35]: 349 µM; inhibition at 100 µM [19]: > 90%; Drug metabolism [36]: > 100 µM
C=C(CC(=O)OC)C(=O)O									Activity (NHEK [24]): inactive; Activity (NHEK [25]): inactive
C=C(CC(=O)OCc1oc(=O)oc1C)C(=O)OC	0	56	69	100	0	0	16.3 10^-6 cm/s	97	
C=C(CC(=O)OCOC(=O)C(C)(C)C)C(=O)O	14	40	22	100	83	3	0.08 10^-6 cm/s	74	
